Reference: ChEMBL document CHEMBL3593197, “Development of novel DIF-1 derivatives that selectively suppress innate immune responses” (Bioorg Med Chem, 2015)
The source made the active and inactive calls. No cut-off for these calls is given here.

Experiments:
[1] = test system: Jurkat; assay: Cytotoxicity against human Jurkat cells assessed as reduction in cell viability at 5 uM by MTT assay; assay type: cell-based
Method in brief: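 Jurkat cells pre-incubated 30 min with 5 µM compound or 0.1% DMSO vehicle, then incubated under the same conditions as the IL-2 assay (ConA added, 12 h). Viable cells were measured by MTT assay as percent of control. Mean ± SD of three independent experiments.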

[2] = test system: Drosophila; assay: Selectivity index, ratio of CC50 for Drosophila S2 by WST8 assay to IC50 for immunosuppressive activity in Drosophila S2 cells expressing att-luc reporter gene assessed as inhibition of attacin production; assay type: functional
Method in brief: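 The ratio is CC50 divided by IC50. CC50 comes from 24 h WST-8 proliferation of S2 cells, relative to DMSO. IC50 comes from 8 h luciferase signal in peptidoglycan-stimulated (100 ng/mL) S2 att-luc reporter cells pre-treated 1.5 h. Both were derived from concentration series.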

[3] = test system: Drosophila; assay: Immunosuppressive activity in Drosophila S2 cells expressing att-luc reporter gene assessed as inhibition of peptidoglycan-induced attacin production pre-treated for 1.5 hrs before peptidoglycan stimulation for 8 hrs by luciferase reporter gene assay; assay type: functional
Method in brief: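 S2 cells stably carrying an attacin-promoter luciferase reporter were pre-treated with a concentration series of compound for 1.5 h. They were then stimulated with 100 ng/mL peptidoglycan. After 8 h, cells were lysed and luciferase luminescence was read. IC50 is the concentration lowering signal to 50% of the peptidoglycan-only control. Mean ± SD of four independent experiments.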

[4] = Cytotoxicity against Drosophila S2 assessed as reduction in cell proliferation by WST8 assay; details: Drosophila S2 cells
Method in brief: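 S2 cells exposed to a concentration series of compound for 24 h; proliferation read by colorimetric WST-8 conversion. CC50 is the concentration reducing proliferation to 50% of DMSO control. Mean ± SD of four independent experiments.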

[5] = test system: Jurkat; assay: Immunosuppressive activity in human Jurkat cells assessed as inhibition of ConA-induced IL2 production at 5 uM pre-treated for 30 mins before ConA stimulation for 12 hrs by immunoassay; assay type: functional, cell-based
Method in brief: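 ConA was added to a final 25 µg/mL and cells were incubated a further 12 h. Secreted IL-2 in the culture medium was quantified by anti-human IL-2 sandwich immunoassay, in duplicate wells. Mean ± SD of three independent experiments.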

Structure (SMILES) | Activity [1] | Ratio CC50/IC50 [2] | IC50 [3] [µM] | CC50 [4] [µM] | inhibition [5] | inhibition [3]
CCCCCCC(=O)c1c(OC)c(Cl)c(OC)c(Cl)c1OC | Non-toxic | 8.3 | 16.8 | 140 | Active | 
CCCCCCc1c(O)c(Cl)c(OC)c(Cl)c1O |  | >1.7 | 58.6 | > 100 |  | 
CCCCCCCC(=O)c1c(OC)c(Cl)c(OC)c(Cl)c1OC |  | 3.4 | 15.3 | 51.4 |  | 
CCCCCCCCC(=O)c1c(O)c(Cl)c(O)c(Cl)c1O |  | 12.7 | 6.5 | 82.8 |  | 
CCCCCC(=O)c1c(O)c(Cl)c(C)c(Cl)c1O |  | 3.6 | 3.8 | 13.8 |  | 
CCCCCC(=O)c1c(O)c(Cl)c(OC)c(Cl)c1O |  | 4.9 | 4.6 | 22.5 |  | Dose-dependent effect
CCCC(=O)c1c(OC)c(Cl)c(OC)c(Cl)c1OC |  | 6.9 | 20.8 | 144 |  | 
CCCCCCCC(=O)c1c(O)c(Cl)c(O)c(Cl)c1O | Non-toxic | 23.9 | 3.7 | 88.5 | Active | 
CCCCCC(=O)c1c(O)c(Br)c(OC)c(Br)c1O |  | 3.5 | 3.7 | 12.9 |  | 
CCCCC(=O)c1c(OC)c(Cl)c(OC)c(Cl)c1OC |  | 6.3 | 23.5 | 149 |  | 
CCCCCC(=O)c1c(OC)c(Cl)c(OC)c(Cl)c1OC |  | 7.8 | 18.9 | 148 |  | 
CCCCCC(=O)c1c(O)c(Cl)c(O)c(Cl)c1O |  | 10.3 | 9.9 | 102 |  | 
CCCC(=O)c1c(O)c(Cl)c(O)c(Cl)c1O |  | >4.7 | 21.5 | > 100 |  | 
CCCCCC(=O)c1c(O)cc(OC)c(Cl)c1O |  | 1.9 | 4.6 | 8.7 |  | 
